Active and inactive are the calls of the source. No cut-off for these calls is given here.
Key:
[1] = system: Candida albicans; test: Antimicrobial activity against Candida albicans ATCC 60193 at 5 ug; type: functional; settings: read-out: IZ
Procedure, shortened: (§1)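 Compounds were dissolved in […] as 20.000 µg/mL stocks. Fluconazole (5 µg) was the reference antifungal, and DMSO diluted 1:10 was the solvent control.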

[2] = system: Saccharomyces cerevisiae; test: Antimicrobial activity against Saccharomyces cerevisiae RSKK 251 at 5 ug; type: functional; settings: read-out: IZ; procedure, shortened: as §1
[3] = system: Bacillus cereus; test: Antimicrobial activity against Bacillus cereus 702 Roma; type: functional
Procedure, shortened: (§2)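 Compound stocks were 20.000 µg/mL in hexane. DMSO diluted 1:10 served as the solvent control, and ampicillin was the reference drug.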

[4] = system: Staphylococcus aureus; test: Antimicrobial activity against Staphylococcus aureus ATCC 25923; type: functional; procedure, shortened: as §2
[5] = system: Candida albicans; test: Antimicrobial activity against Candida albicans ATCC 60193; type: functional
[6] = system: Mycolicibacterium smegmatis; test: Antimicrobial activity against Mycobacterium smegmatis ATCC 607; type: functional
[7] = Inhibition of Bacillus cereus metallo beta-lactamase assessed as nitrocefin substrate hydrolysis after 20 mins
Procedure, shortened: (§3)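 Commercial B. cereus metallo-β-lactamase (1.5 µM solution) was combined with nitrocefin (150 µM solution) and compound in 25 mM PIPES pH 7.0 containing 100 µM ZnSO4. A486 was read continuously for 20 min at 37 °C. Residual activity was taken relative to the no-inhibitor control, in triplicate. Screening used 1 mM final; IC50 came from a concentration series. HgCl2 was the positive control.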

[8] = system: Bacillus cereus; test: Inhibition of Bacillus cereus metallo beta-lactamase assessed as nitrocefin substrate hydrolysis at 1 mM after 20 mins; procedure, shortened: as §3
[9] = system: Pseudomonas aeruginosa; test: Antimicrobial activity against Pseudomonas aeruginosa ATCC 43288; type: functional; procedure, shortened: as §2
[10] = system: Saccharomyces cerevisiae; test: Antimicrobial activity against Saccharomyces cerevisiae RSKK 251; type: functional
[11] = system: Yersinia pseudotuberculosis; test: Antimicrobial activity against Yersinia pseudotuberculosis ATCC 911; type: functional
Procedure, shortened: (§4)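 Compounds were dissolved in […] as 20.000 µg/mL stocks. Ampicillin (10 µg) was the reference antibacterial, and DMSO diluted 1:10 was the solvent control.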

[12] = system: Enterococcus faecalis; test: Antimicrobial activity against Enterococcus faecalis ATCC 29212; type: functional; procedure, shortened: as §2
[13] = system: Bacillus cereus; test: Antimicrobial activity against Bacillus cereus 702 Roma at 10 ug; type: functional; settings: read-out: IZ
[14] = system: Yersinia pseudotuberculosis; test: Antimicrobial activity against Yersinia pseudotuberculosis ATCC 911 at 10 ug; type: functional; settings: read-out: IZ; procedure, shortened: as §4
[15] = system: Pseudomonas aeruginosa; test: Antimicrobial activity against Pseudomonas aeruginosa ATCC 43288 at 10 ug; type: functional; settings: read-out: IZ
[16] = system: Enterococcus faecalis; test: Antimicrobial activity against Enterococcus faecalis ATCC 29212 at 10 ug; type: functional; settings: read-out: IZ
[17] = system: Staphylococcus aureus; test: Antimicrobial activity against Staphylococcus aureus ATCC 25923 at 10 ug; type: functional; settings: read-out: IZ
[18] = system: Escherichia coli; test: Antimicrobial activity against Escherichia coli ATCC 25922 at 10 ug; type: functional; settings: read-out: IZ; procedure, shortened: as §4
[19] = biological target: Urease (Canavalia ensiformis) (UniProt P07374); test: Inhibition of jack bean urease using urea as substrate assessed as ammonia production at 100 ug/ml after 15 mins relative to control
Chain of Urease (Canavalia ensiformis) (P07374 whole entry, looked up): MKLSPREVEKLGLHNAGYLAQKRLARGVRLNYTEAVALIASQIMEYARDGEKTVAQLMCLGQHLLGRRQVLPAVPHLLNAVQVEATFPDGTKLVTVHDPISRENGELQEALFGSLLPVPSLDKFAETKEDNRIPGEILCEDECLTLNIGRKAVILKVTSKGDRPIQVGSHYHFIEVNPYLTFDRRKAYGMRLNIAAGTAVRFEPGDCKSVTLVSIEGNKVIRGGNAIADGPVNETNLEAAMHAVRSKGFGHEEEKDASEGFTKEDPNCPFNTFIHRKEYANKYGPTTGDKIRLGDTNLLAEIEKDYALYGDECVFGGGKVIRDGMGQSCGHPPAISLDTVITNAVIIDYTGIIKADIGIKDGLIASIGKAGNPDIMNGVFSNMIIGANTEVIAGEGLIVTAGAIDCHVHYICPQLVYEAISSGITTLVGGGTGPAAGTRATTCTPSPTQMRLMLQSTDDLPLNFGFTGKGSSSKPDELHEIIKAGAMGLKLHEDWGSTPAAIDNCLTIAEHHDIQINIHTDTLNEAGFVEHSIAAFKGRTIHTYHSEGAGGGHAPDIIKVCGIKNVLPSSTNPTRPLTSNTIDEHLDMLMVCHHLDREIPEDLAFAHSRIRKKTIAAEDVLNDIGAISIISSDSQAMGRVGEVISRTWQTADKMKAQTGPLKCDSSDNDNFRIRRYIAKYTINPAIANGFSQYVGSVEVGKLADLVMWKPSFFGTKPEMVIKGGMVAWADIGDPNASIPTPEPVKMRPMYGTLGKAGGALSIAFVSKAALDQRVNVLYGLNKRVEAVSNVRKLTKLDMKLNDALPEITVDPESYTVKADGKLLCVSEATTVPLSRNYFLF

[20] = biological target: Urease (Canavalia ensiformis, UniProt P07374); test: Inhibition of jack bean urease using urea as substrate assessed as ammonia production after 15 mins
Chain of Urease (P07374 whole entry): as the sequence (P07374 whole entry, looked up) above
Procedure, shortened: (§5)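 Jack bean urease in pH 8.2 buffer (100 mM urea, 0.01 M K2HPO4, 1 mM EDTA, 0.01 M LiCl) was incubated with compound for 15 min at room temperature. Ammonia was measured by the indophenol method (phenol/nitroprusside, then NaOH/NaOCl) at A625 after 20 min. Inhibition % = 100 − (OD test/OD control)×100. […] Thiourea was the standard.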

[21] = biological target: Urease (Canavalia ensiformis) (UniProt P07374); test: Inhibition of jack bean urease using urea as substrate assessed as ammonia production at 250 ug/ml after 15 mins relative to control; procedure, shortened: as §5

| SMILES | inhibition zone (IZ) [3] | inhibition zone (IZ) [4] [mm] | inhibition zone (IZ) [5] [mm] | inhibition zone (IZ) [6] | IC50 [7] [µM] | inhibition [8] [%] | inhibition zone (IZ) [9] | inhibition zone (IZ) [10] | inhibition zone (IZ) [11] | inhibition zone (IZ) [12] | also measured |
| --- | --- | --- | --- | --- | --- | --- | --- | --- | --- | --- | --- |
| OC(Cn1cncn1)(Cn1cncn1)c1ccc(F)cc1F [FLUCONAZOLE] |  |  |  |  |  |  |  |  |  |  | zone of inhibition at 5 µg/disc [1]: 25 mm; zone of inhibition at 5 µg/disc [2]: > 25 mm |
| CC(=O)OCC1=C(C(=O)O)N2C(=O)[C@@H](NS(=O)(=O)c3ccc(/N=c4/sc(-c5ccc(Cl)cc5)cn4Cc4ccccc4)cc3)[C@H]2SC1 | inactive | 22 | 10 | inactive | 543 | 64 | 8 mm | inactive | 8 mm | 8 mm |  |
| CC1(C)S[C@@H]2[C@H](NC(=O)[C@H](N)c3ccccc3)C(=O)N2[C@H]1C(=O)O [AMPICILLIN] |  |  |  |  |  |  |  |  |  |  | zone of inhibition at 10 µg/disc [13]: 15 mm; zone of inhibition at 10 µg/disc [14]: 18 mm; zone of inhibition at 10 µg/disc [15]: 18 mm; zone of inhibition at 10 µg/disc [16]: 10 mm; zone of inhibition at 10 µg/disc [17]: 35 mm; zone of inhibition at 10 µg/disc [18]: 10 mm |
| O=C(Nc1ccccc1)Nc1ccc(S(=O)(=O)Cl)cc1 | inactive | 6 | 8 | inactive |  |  | inactive | 15 mm | inactive | inactive | inhibition [19]: 39.3%; IC50 [20]: 388 µM; inhibition [21]: 100% |
| CC(=O)OCC1=C(C(=O)O)N2C(=O)[C@@H](NC(=O)CN3CCN(c4ccc([N+](=O)[O-])cc4F)CC3)[C@H]2SC1 | 10 mm | 18 | 15 | 22 mm | 1170 | 24 | inactive | 30 mm | 6 mm | 8 mm |  |

— ChEMBL document CHEMBL2434823, “Design, synthesis and biological activities of some 7-aminocephalosporanic acid derivatives” (Eur J Med Chem, 2013)
